Results from ChEMBL document CHEMBL1781935, “Amberlite-IRA-402 (OH) ion exchange resin mediated synthesis of indolizines, pyrrolo [1,2-a] quinolines and isoquinolines: antibacterial and antifungal evaluation of the products” (2011).
≈ marks a conversion by molar mass, not a printed value. Calls of active or inactive are those of the source. The calls are words filed in the database; no cut-off is given here.

Columns and labels:
Vibrio cholerae [1] = test: Antibacterial activity against Vibrio cholerae isolate 7201 at 1 to 1000 ug/ml after overnight incubation by disc diffusion method; assay type: functional
Pseudomonas aeruginosa [2] = test: Antibacterial activity against Pseudomonas aeruginosa ATCC 27853 at 1 to 1000 ug/ml after overnight incubation by disc diffusion method; assay type: functional
In short: (§1)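 Disc diffusion on Mueller-Hinton agar. Plates seeded with 0.1 ml bacterial suspension (2 × 10^6 cfu/ml). Sterile 6 mm paper discs were impregnated with compound solutions at 1–1000 µg/ml and incubated at 37 °C overnight. Read-out was the diameter of the clear inhibition zone. Stocks were 1 mg/ml in 4% Tween 80 or 4% propylene glycol.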

Bacillus subtilis [3] = test: Antibacterial activity against Bacillus subtilis UC564 at 1 to 1000 ug/ml after overnight incubation by disc diffusion method; assay type: functional; in short: as §1
Shigella flexneri [4] = test: Antibacterial activity against Shigella flexneri DN13; assay type: functional
In short: (§2)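 MIC by broth and agar dilution. Broth: 0.1 ml suspension (2 × 10^6 cfu/ml) in Mueller-Hinton broth with test drug at 1–1000 µg/ml, 37 °C overnight. Agar: serial drug dilutions in Mueller-Hinton agar, spot-inoculated with 2 × 10^6 cfu/spot, 37 °C for 24 h. MIC was the lowest concentration with no visible growth. Antibiotic controls were included.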

Klebsiella pneumoniae [5] = test: Antibacterial activity against Klebsiella pneumoniae isolate J/1/4; assay type: functional; in short: as §2
Shigella dysenteriae [6] = test: Antibacterial activity against Shigella dysenteriae isolate 3; assay type: functional
Enterococcus faecalis [7] = test: Antibacterial activity against Streptococcus faecalis isolate 29212; assay type: functional; in short: as §2
Vibrio parahaemolyticus [8] = test: Antibacterial activity against Vibrio parahaemolyticus isolate 72016; assay type: functional; in short: as §2
Vibrio cholerae [9] = test: Antibacterial activity against Vibrio cholerae isolate 720 at 1 to 1000 ug/ml after overnight incubation by disc diffusion method; assay type: functional
Escherichia coli [10] = test: Antibacterial activity against Escherichia coli ATCC 25938 at 1 to 1000 ug/ml after overnight incubation by disc diffusion method; assay type: functional; in short: as §1
Micrococcus luteus [11] = test: Antibacterial activity against Micrococcus luteus AGD1; assay type: functional; in short: as §2
Salmonella typhi [12] = test: Antibacterial activity against Salmonella typhi DIRW at 1 to 1000 ug/ml after overnight incubation by disc diffusion method; assay type: functional; settings: Salmonella enterica subsp. enterica serovar Typhi
Vibrio cholerae [13] = test: Antibacterial activity against Vibrio cholerae isolate 7201; assay type: functional
Bacillus subtilis [14] = test: Antibacterial activity against Bacillus subtilis UC564; assay type: functional; in short: as §2
Klebsiella pneumoniae [15] = test: Antibacterial activity against Klebsiella pneumoniae isolate J/1/4 at 1 to 1000 ug/ml after overnight incubation by disc diffusion method; assay type: functional; in short: as §1
Shigella flexneri [16] = test: Antibacterial activity against Shigella flexneri DN13 at 1 to 1000 ug/ml after overnight incubation by disc diffusion method; assay type: functional; in short: as §1
Salmonella typhi [17] = test: Antibacterial activity against Salmonella typhi DIRW; assay type: functional, Salmonella enterica subsp. enterica serovar Typhi; settings: Salmonella enterica
Pseudomonas aeruginosa [18] = test: Antibacterial activity against Pseudomonas aeruginosa ATCC 27853; assay type: functional; in short: as §2
Salmonella typhimurium [19] = test: Antibacterial activity against Salmonella Typhimurium isolate 11 at 1 to 1000 ug/ml after overnight incubation by disc diffusion method; assay type: functional, organism-based; settings: Salmonella enterica subsp. enterica serovar Typhimurium; in short: as §1
Escherichia coli [20] = test: Antibacterial activity against Escherichia coli ATCC 25938; assay type: functional; in short: as §2
Staphylococcus aureus [21] = test: Antibacterial activity against Staphylococcus aureus ATCC 25923 at 1 to 1000 ug/ml after overnight incubation by disc diffusion method; assay type: functional; in short: as §1
Shigella dysenteriae [22] = test: Antibacterial activity against Shigella dysenteriae isolate 3 at 1 to 1000 ug/ml after overnight incubation by disc diffusion method; assay type: functional
Enterococcus faecalis [23] = test: Antibacterial activity against Enterococcus faecalis isolate 29212 at 1 to 1000 ug/ml after overnight incubation by disc diffusion method; assay type: functional; in short: as §1
Vibrio parahaemolyticus [24] = test: Antibacterial activity against Vibrio parahaemolyticus isolate 72016 at 1 to 1000 ug/ml after overnight incubation by disc diffusion method; assay type: functional; in short: as §1
Salmonella typhimurium [25] = test: Antibacterial activity against Salmonella Typhimurium isolate 11; assay type: functional, Salmonella enterica subsp. enterica serovar Typhimurium; settings: Salmonella enterica; in short: as §2
Staphylococcus aureus [26] = test: Antibacterial activity against Staphylococcus aureus ATCC 25923; assay type: functional; in short: as §2
Micrococcus luteus [27] = test: Antibacterial activity against Micrococcus luteus AGD1 at 1 to 1000 ug/ml after overnight incubation by disc diffusion method; assay type: functional; in short: as §1

For `CCOC(=O)c1cc(C(=O)c2ccccc2)n2ccc3ccccc3c12`, the “diameter of the inhibition zone (DIZ)” value (Vibrio cholerae [1]) was 10.2 mm, the “diameter of the inhibition zone (DIZ)” value (Pseudomonas aeruginosa [2]) was 11 mm and the “diameter of the inhibition zone (DIZ)” value (Bacillus subtilis [3]) was 11.4 mm. It also gave an MIC (Shigella flexneri [4]) of 256 µg/mL (≈ 746 µM), an MIC (Klebsiella pneumoniae [5]) of 256 µg/mL (≈ 746 µM) and an MIC (Shigella dysenteriae [6]) of 128 µg/mL (≈ 373 µM). The MIC (Enterococcus faecalis [7]) was 256 µg/mL (≈ 746 µM), the MIC (Vibrio parahaemolyticus [8]) was 256 µg/mL (≈ 746 µM) and the “diameter of the inhibition zone (DIZ)” value (Vibrio cholerae [9]) was 10.2 mm. For the same molecule, the “diameter of the inhibition zone (DIZ)” value (Escherichia coli [10]) was 11.2 mm, the MIC (Micrococcus luteus [11]) was 500 µg/mL (≈ 1460 µM) and the “diameter of the inhibition zone (DIZ)” value (Salmonella typhi [12]) was “inactive”. The MIC (Vibrio cholerae [13]) was 32 µg/mL (≈ 93.2 µM), the MIC (Bacillus subtilis [14]) was 64 µg/mL (≈ 186 µM) and the “diameter of the inhibition zone (DIZ)” value (Klebsiella pneumoniae [15]) was 8.5 mm. The “diameter of the inhibition zone (DIZ)” value (Shigella flexneri [16]) was 7.1 mm, the MIC (Salmonella typhi [17]) was greater than 500 µg/mL and the MIC (Pseudomonas aeruginosa [18]) was 64 µg/mL (≈ 186 µM). For the same molecule, the “diameter of the inhibition zone (DIZ)” value (Salmonella typhimurium [19]) was “inactive”, the MIC (Escherichia coli [20]) was 64 µg/mL (≈ 186 µM) and the “diameter of the inhibition zone (DIZ)” value (Staphylococcus aureus [21]) was 8.3 mm. For the same molecule, the “diameter of the inhibition zone (DIZ)” value (Shigella dysenteriae [22]) was 9.7 mm, the “diameter of the inhibition zone (DIZ)” value (Enterococcus faecalis [23]) was 7 mm and the “diameter of the inhibition zone (DIZ)” value (Vibrio parahaemolyticus [24]) was 8 mm. The MIC (Salmonella typhimurium [25]) was 256 µg/mL (≈ 746 µM), the MIC (Staphylococcus aureus [26]) was 256 µg/mL (≈ 746 µM) and the “diameter of the inhibition zone (DIZ)” value (Micrococcus luteus [27]) was 8.1 mm.
Work on `CC1(C)S[C@@H]2[C@H](NC(=O)[C@H](N)c3ccc(O)cc3)C(=O)N2[C@H]1C(=O)O` [AMOXICILLIN] yielded an MIC (Shigella flexneri [4]) of 128 µg/mL (≈ 350 µM), an MIC (Klebsiella pneumoniae [5]) of 128 µg/mL (≈ 350 µM) and an MIC (Shigella dysenteriae [6]) of 64 µg/mL (≈ 175 µM). The MIC (Enterococcus faecalis [7]) was 0.25 µg/mL (≈ 0.684 µM), the MIC (Vibrio parahaemolyticus [8]) was 256 µg/mL (≈ 701 µM) and the MIC (Micrococcus luteus [11]) was 0.5 µg/mL (≈ 1.37 µM). It also gave an MIC (Vibrio cholerae [13]) of 256 µg/mL (≈ 701 µM), an MIC (Bacillus subtilis [14]) of 0.5 µg/mL (≈ 1.37 µM) and an MIC (Salmonella typhi [17]) of 128 µg/mL (≈ 350 µM). It also gave an MIC (Pseudomonas aeruginosa [18]) of 256 µg/mL (≈ 701 µM), an MIC (Escherichia coli [20]) of 0.5 µg/mL (≈ 1.37 µM) and an MIC (Salmonella typhimurium [25]) greater than 1000 µg/mL. For the same molecule, the MIC (Staphylococcus aureus [26]) was 0.5 µg/mL (≈ 1.37 µM).
`CCOC(=O)c1cc2ccccn2c1C(=O)c1ccccc1` was tested, and the MIC (Shigella flexneri [4]) was greater than 500 µg/mL, the MIC (Klebsiella pneumoniae [5]) was greater than 500 µg/mL and the MIC (Shigella dysenteriae [6]) was greater than 500 µg/mL. The MIC (Enterococcus faecalis [7]) was greater than 500 µg/mL, the MIC (Vibrio parahaemolyticus [8]) was greater than 500 µg/mL and the MIC (Micrococcus luteus [11]) was greater than 500 µg/mL. For the same molecule, the MIC (Vibrio cholerae [13]) was greater than 500 µg/mL, the MIC (Bacillus subtilis [14]) was greater than 500 µg/mL and the MIC (Salmonella typhi [17]) was greater than 500 µg/mL. For the same molecule, the MIC (Pseudomonas aeruginosa [18]) was greater than 500 µg/mL, the MIC (Escherichia coli [20]) was greater than 500 µg/mL and the MIC (Salmonella typhimurium [25]) was greater than 500 µg/mL. It also gave an MIC (Staphylococcus aureus [26]) greater than 500 µg/mL.
